Data from ChEMBL document CHEMBL3992547, “Antimicrobial activity of rhodanine-3-acetic acid derivatives” (Bioorg Med Chem, 2017).
In brackets after ≈: the same amount, converted by molar mass. Activity calls are given as the source filed them. The calls are words filed in the database; no cut-off is given here.

Tests used:
[1] = tested on: Enterococcus; assay: Antibacterial activity against Enterococcus sp. J 14365/08 incubated for 48 hrs under dark condition by microdilution broth assay; details: J 14365/08, 48 h
[2] = tested on: Candida albicans; assay: Antifungal activity against Candida albicans ATCC 44859 after 48 hrs by microdilution broth assay; assay type: functional; details: ATCC 44859, 48 h
Summary of the method: (§1)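 Broth microdilution per CLSI M27-A3 and M38-A2 in RPMI 1640 with glutamine, buffered to pH 7.0 with MOPS. Compounds are diluted in DMSO. Final inoculum is 5 × 10³ CFU/mL for yeasts and 0.5–5 × 10⁴ CFU/mL for moulds. Plates are incubated in the dark at 35 °C in humid air and read visually and/or at 540 nm after 24 and 48 h. MIC is ≥80% growth reduction (IC₈₀) for yeasts and ≥50% (IC₅₀) for filamentous fungi.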

[3] = tested on: Trichophyton mentagrophytes; assay: Antifungal activity against Trichophyton mentagrophytes 445 after 72 hrs by microdilution broth assay; assay type: functional; details: Trichophyton mentagrophytes, 445, 72 h
Summary of the method: (§2)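 Broth microdilution per CLSI M38-A2 in RPMI 1640 with glutamine, buffered to pH 7.0 with MOPS, with DMSO as diluent. Final inoculum is 0.5–5 × 10⁴ CFU/mL. Plates are incubated in the dark at 35 °C in humid air and read visually and/or at 540 nm after 72 and 120 h. MIC is at least 50% growth reduction versus control.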

[4] = tested on: Staphylococcus epidermidis; assay: Antibacterial activity against Staphylococcus epidermidis H 6966/08 incubated for 24 hrs under dark condition by microdilution broth assay; assay type: functional; details: H 6966/08, 24 h
Summary of the method: (§3)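 Broth microdilution per M07-A07, modified, in Mueller-Hinton broth adjusted to pH 7.4 (±0.2). Inoculum is prepared in sterile water to McFarland 0.5 (1.5 × 10⁸ CFU/mL). Plates are incubated in the dark at 35 °C in humid air. MIC is read after 24 and 48 h as at least 95% growth reduction versus control (IC₉₅).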

[5] = tested on: Trichophyton mentagrophytes; assay: Antifungal activity against Trichophyton mentagrophytes 445 after 120 hrs by microdilution broth assay; assay type: functional; details: Trichophyton mentagrophytes, 445, 120 h
Summary of the method: as §2

[6] = tested on: Mycobacterium kansasii; assay: Antimycobacterial activity against Mycobacterium kansasii isolate 235/80 after 21 days by micromethod; assay type: functional; details: isolate 235/80, 504 h
[7] = tested on: Staphylococcus aureus; assay: Antibacterial activity against Staphylococcus aureus CCM 4516/08 incubated for 24 hrs under dark condition by microdilution broth assay; assay type: functional; details: CCM 4516/08, 24 h
Summary of the method: as §3

[8] = tested on: Aspergillus fumigatus; assay: Antifungal activity against Aspergillus fumigatus 231 after 24 hrs by microdilution broth assay; assay type: functional; details: Aspergillus fumigatus, 231, 24 h
Summary of the method: as §1

[9] = tested on: Candida tropicalis; assay: Antifungal activity against Candida tropicalis 156 after 24 hrs by microdilution broth assay; assay type: functional; details: Candida tropicalis, 156, 24 h
Summary of the method: as §1

[10] = tested on: Mycobacterium kansasii; assay: Antimycobacterial activity against Mycobacterium kansasii isolate 6509/96 after 21 days by micromethod; assay type: functional; details: isolate 6509/96, 504 h
[11] = tested on: Pseudomonas aeruginosa; assay: Antibacterial activity against Pseudomonas aeruginosa CCM 1961 up to 500 uM incubated for 24 to 48 hrs under dark condition by microdilution broth assay; assay type: functional
Summary of the method: as §3

[12] = tested on: Mycobacterium kansasii; assay: Antimycobacterial activity against Mycobacterium kansasii isolate 235/80 after 7 days by micromethod; assay type: functional; details: isolate 235/80, 168 h
[13] = tested on: Mycobacterium tuberculosis; assay: Antimycobacterial activity against Mycobacterium tuberculosis H37Rv 331/88 measured after 21 days by micromethod; assay type: functional; details: H37Rv 331/88, 504 h
[14] = tested on: Mycobacterium kansasii; assay: Antimycobacterial activity against Mycobacterium kansasii isolate 6509/96 after 14 days by micromethod; assay type: functional; details: isolate 6509/96, 336 h
[15] = tested on: Aspergillus fumigatus; assay: Antifungal activity against Aspergillus fumigatus 231 after 48 hrs by microdilution broth assay; assay type: functional; details: Aspergillus fumigatus, 231, 48 h
Summary of the method: as §1

[16] = tested on: Staphylococcus aureus; assay: Antibacterial activity against methicillin-resistant Staphylococcus aureus H 5996/08 incubated for 24 hrs under dark condition by microdilution broth assay; assay type: functional; details: H 5996/08, 24 h
Summary of the method: (§4)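 Microdilution broth method modified per M07-A07, in Mueller-Hinton broth adjusted to pH 7.4 (±0.2). Inoculum made in sterile water to 0.5 McFarland (1.5 × 10⁸ CFU/mL). Plates incubated in the dark at 35 °C in a humid atmosphere, with reads at 24 and 48 h. MIC taken as at least 95% growth reduction (IC₉₅) versus control.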

[17] = tested on: Candida tropicalis; assay: Antifungal activity against Candida tropicalis 156 after 48 hrs by microdilution broth assay; assay type: functional; details: Candida tropicalis, 156, 48 h
Summary of the method: as §1

[18] = tested on: Enterococcus; assay: Antibacterial activity against Enterococcus sp. J 14365/08 incubated for 24 hrs under dark condition by microdilution broth assay; details: J 14365/08, 24 h
[19] = tested on: Pichia kudriavzevii; assay: Antifungal activity against Candida krusei E28 after 24 to 48 hrs hrs by microdilution broth assay; assay type: functional
Summary of the method: as §1

[20] = tested on: Mycobacterium kansasii; assay: Antimycobacterial activity against Mycobacterium kansasii isolate 6509/96 after 7 days by micromethod; assay type: functional; details: isolate 6509/96, 168 h
[21] = tested on: Candida albicans; assay: Antifungal activity against Candida albicans ATCC 44859 after 24 hrs by microdilution broth assay; assay type: functional; details: ATCC 44859, 24 h
Summary of the method: as §1

[22] = tested on: Lichtheimia corymbifera; assay: Antifungal activity against Absidia corymbifera 272 after 24 to 48 hrs hrs by microdilution broth assay; assay type: functional
Summary of the method: as §1

[23] = tested on: Trichosporon asahii; assay: Antifungal activity against Trichosporon asahii 1188 after 24 hrs by microdilution broth assay; assay type: functional; details: Trichosporon asahii, 1188, 24 h
Summary of the method: as §1

[24] = tested on: Escherichia coli; assay: Antibacterial activity against Escherichia coli CCM 4517 incubated for 48 hrs under dark condition by microdilution broth assay; assay type: functional; details: CCM 4517, 48 h
Summary of the method: as §3

[25] = tested on: Staphylococcus aureus; assay: Antibacterial activity against Staphylococcus aureus CCM 4516/08 incubated for 48 hrs under dark condition by microdilution broth assay; assay type: functional; details: CCM 4516/08, 48 h
Summary of the method: as §3

[26] = tested on: Nakaseomyces glabratus; assay: Antifungal activity against Candida glabrata 20/I after 48 hrs by microdilution broth assay; assay type: functional
Summary of the method: as §1

[27] = Solubility of the compound in Sula's semisynthetic medium up to 1 mM; assay type: physicochemical
[28] = tested on: Klebsiella pneumoniae; assay: Antibacterial activity against ESBL positive Klebsiella pneumoniae J 14368/08 up to 500 uM incubated for 24 to 48 hrs under dark condition by microdilution broth assay; assay type: functional
Summary of the method: as §3

[29] = tested on: Mycobacterium tuberculosis; assay: Antimycobacterial activity against Mycobacterium tuberculosis H37Rv 331/88 measured after 14 days by micromethod; assay type: functional; details: H37Rv 331/88, 336 h
[30] = tested on: Mycobacterium avium; assay: Antimycobacterial activity against Mycobacterium avium 330/88 measured after 14 days by micromethod; assay type: functional; details: 330/88, 336 h
[31] = tested on: Trichosporon asahii; assay: Antifungal activity against Trichosporon asahii 1188 after 48 hrs by microdilution broth assay; assay type: functional; details: Trichosporon asahii, 1188, 48 h
Summary of the method: as §1

[32] = tested on: Mycobacterium avium; assay: Antimycobacterial activity against Mycobacterium avium 330/88 measured after 21 days by micromethod; assay type: functional; details: 330/88, 504 h
[33] = tested on: Staphylococcus aureus; assay: Antibacterial activity against methicillin-resistant Staphylococcus aureus H 5996/08 incubated for 48 hrs under dark condition by microdilution broth assay; assay type: functional; details: H 5996/08, 48 h
Summary of the method: as §4

[34] = tested on: Nakaseomyces glabratus; assay: Antifungal activity against Candida glabrata 20/I after 24 hrs by microdilution broth assay; assay type: functional
Summary of the method: as §1

[35] = tested on: Mycobacterium kansasii; assay: Antimycobacterial activity against Mycobacterium kansasii isolate 235/80 after 14 days by micromethod; assay type: functional; details: isolate 235/80, 336 h
[36] = tested on: Klebsiella pneumoniae; assay: Antibacterial activity against Klebsiella pneumoniae D 11750/08 up to 500 uM incubated for 24 to 48 hrs under dark condition by microdilution broth assay; assay type: functional
Summary of the method: as §3

[37] = tested on: Escherichia coli; assay: Antibacterial activity against Escherichia coli CCM 4517 incubated for 24 hrs under dark condition by microdilution broth assay; assay type: functional; details: CCM 4517, 24 h
Summary of the method: as §3

[38] = tested on: Staphylococcus epidermidis; assay: Antibacterial activity against Staphylococcus epidermidis H 6966/08 incubated for 48 hrs under dark condition by microdilution broth assay; assay type: functional; details: H 6966/08, 48 h
Summary of the method: as §3

SMILES: O=C(CN1C(=O)CSC1=S)Oc1ccc([N+](=O)[O-])cc1
- MIC95 [1]: 500 µM (≈ 156 µg/mL)
- MIC80 [2]: > 500 µM
- MIC50 [3]: 125 µM (≈ 39 µg/mL)
- MIC95 [4]: 500 µM (≈ 156 µg/mL)
- MIC50 [5]: 250 µM (≈ 78.1 µg/mL)
- MIC [6]: 1000 µM (≈ 312 µg/mL)
- MIC95 [7]: 250 µM (≈ 78.1 µg/mL)
- MIC50 [8]: 500 µM (≈ 156 µg/mL)
- MIC80 [9]: > 500 µM
- MIC [10]: 500 µM (≈ 156 µg/mL)
- Activity [11]: inactive
- MIC [12]: 500 µM (≈ 156 µg/mL)
- MIC [13]: 500 µM (≈ 156 µg/mL)
- MIC [14]: 500 µM (≈ 156 µg/mL)
- MIC50 [15]: > 500 µM
- MIC95 [16]: 500 µM (≈ 156 µg/mL)
- MIC80 [17]: > 500 µM
- MIC95 [18]: 500 µM (≈ 156 µg/mL)
- Activity [19]: inactive
- MIC [20]: 500 µM (≈ 156 µg/mL)
- MIC80 [21]: > 500 µM
- Activity [22]: inactive
- MIC80 [23]: > 500 µM
- MIC95 [24]: > 500 µM
- MIC95 [25]: 500 µM (≈ 156 µg/mL)
- MIC80 [26]: > 500 µM
- solubility [27]: Soluble
- Activity [28]: inactive
- MIC [29]: 500 µM (≈ 156 µg/mL)
- MIC [30]: 1000 µM (≈ 312 µg/mL)
- MIC80 [31]: > 500 µM
- MIC [32]: 1000 µM (≈ 312 µg/mL)
- MIC95 [33]: 500 µM (≈ 156 µg/mL)
- MIC80 [34]: > 500 µM
- MIC [35]: 500 µM (≈ 156 µg/mL)
- Activity [36]: inactive
- MIC95 [37]: > 500 µM
- MIC95 [38]: 500 µM (≈ 156 µg/mL)

SMILES: O=C(CN1C(=O)CSC1=S)Nc1ccccc1
- MIC95 [1]: 500 µM (≈ 133 µg/mL)
- MIC80 [2]: > 500 µM
- MIC50 [3]: > 500 µM
- MIC95 [4]: 500 µM (≈ 133 µg/mL)
- MIC50 [5]: > 500 µM
- MIC [6]: 1000 µM (≈ 266 µg/mL)
- MIC95 [7]: 500 µM (≈ 133 µg/mL)
- MIC50 [8]: > 500 µM
- MIC80 [9]: 500 µM (≈ 133 µg/mL)
- MIC [10]: 1000 µM (≈ 266 µg/mL)
- Activity [11]: inactive
- MIC [12]: 1000 µM (≈ 266 µg/mL)
- MIC [13]: 1000 µM (≈ 266 µg/mL)
- MIC [14]: 1000 µM (≈ 266 µg/mL)
- MIC50 [15]: > 500 µM
- MIC95 [16]: > 500 µM
- MIC80 [17]: 500 µM (≈ 133 µg/mL)
- MIC95 [18]: 500 µM (≈ 133 µg/mL)
- Activity [19]: inactive
- MIC [20]: 1000 µM (≈ 266 µg/mL)
- MIC80 [21]: > 500 µM
- Activity [22]: inactive
- MIC80 [23]: > 500 µM
- MIC95 [24]: > 500 µM
- MIC95 [25]: 500 µM (≈ 133 µg/mL)
- MIC80 [26]: > 500 µM
- solubility [27]: Soluble
- Activity [28]: inactive
- MIC [29]: 1000 µM (≈ 266 µg/mL)
- MIC [30]: 1000 µM (≈ 266 µg/mL)
- MIC80 [31]: > 500 µM
- MIC [32]: > 1000 µM
- MIC95 [33]: > 500 µM
- MIC80 [34]: > 500 µM
- MIC [35]: 1000 µM (≈ 266 µg/mL)
- Activity [36]: inactive
- MIC95 [37]: > 500 µM
- MIC95 [38]: 500 µM (≈ 133 µg/mL)
